High-throughput results from PubChem.
FXN GAA850 act – FXN promoter activators, primary screen, cell-based, luciferase luminescence, HEK293 lucGAA850; HEK293 lucGAA850 FXN promoter luciferase reporter, 24 h; percent of 10 µM SAHA response; activation, % at 6 µM; actives 0.56% (n = 360,000);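 active = activation above the average of all compounds screened plus 3 SD, cutoff fixed separately per campaign, cut at about 7.5% in these data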;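 note: 0% = DMSO wells and 100% = 10 µM SAHA wells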
CCR6 antag – CCR6 receptor antagonists, primary screen, cell-based, CHO-K1, luminescence, beta-arrestin, uHTS | C-C chemokine receptor type 6 (Homo sapiens), P51684 | CHO-K1 CCR6 PathHunter beta-arrestin, CCL20-stimulated | inhibition, % at 20 µM | actives 0.49% (n = 340,000);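 active = compounds whose inhibition of the agonist-driven luminescence signal at 20 µM reaches about 50%, limit read from the data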;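 note: cells stimulated with CCL20 at 14 nM final; plate controls were DMSO with CCL20 for no effect and DMSO without agonist for full effect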
EBI2 block – EBI2 receptor antagonists, beta-arrestin recruitment, primary screen, cell-based, luminescence, 7a,25-OHC stimulation, uHTS; G-protein coupled receptor 183 (Homo sapiens), P32249; 7a,25-OHC stimulated; inhibition, % at 5 µM; actives 0.81% (n = 360,000); AID 651636, 2012; in the data active = inhibition above about 38%;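 note: enzyme fragment complementation signal reports receptor beta-arrestin coupling in cells; 0% = agonist plus DMSO wells and 100% = wells without agonist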
Target sequence (P32249 whole entry, looked up, the tested form may be a part): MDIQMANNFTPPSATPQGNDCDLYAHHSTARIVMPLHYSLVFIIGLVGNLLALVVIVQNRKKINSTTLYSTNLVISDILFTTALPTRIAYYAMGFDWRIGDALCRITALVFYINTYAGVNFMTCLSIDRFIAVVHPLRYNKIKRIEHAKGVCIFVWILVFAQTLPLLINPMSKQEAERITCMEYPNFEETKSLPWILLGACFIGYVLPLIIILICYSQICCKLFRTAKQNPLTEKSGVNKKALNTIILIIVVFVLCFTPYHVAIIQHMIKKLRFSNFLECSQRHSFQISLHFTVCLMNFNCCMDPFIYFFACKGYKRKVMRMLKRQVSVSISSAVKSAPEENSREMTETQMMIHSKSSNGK
CXCR6 block – CXCR6 receptor inhibitors, primary screen, cell-based, beta-arrestin, luminescence, CHO-K1 PathHunter, 1536-well. AID 602244, 2012. inhibition, % at 20 µM. C-X-C chemokine receptor type 6 (Homo sapiens), O00574. actives 0.36% (n = 360,000); in the data active = inhibition above about 34%, passing the limit was not always enough;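 note: antagonist mode with CXCL16 agonist at 10 nM final; 0% = 10 nM CXCL16 with DMSO and 100% = unstimulated wells without agonist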
APJ agonist – agonists of human apelin receptor APJ, primary screen, CHO-K1 cells, PathHunter beta-arrestin, luminescence. actives 0.11% (n = 330,000). 0% DMSO wells, 100% apelin. activation, % at 20 µM. P35414;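 active = activation more than six SD over the plate average, tested at 20 µM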;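 note: 0% = DMSO alone and 100% = apelin-13 at 10 nM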
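assay system = CHO-K1 APJ beta-arrestin complementation cell line | input = cell density 1000 per well | dosing = compound 20 µM once, DMSO 1% | timing = compound 90 min 25 °C, reagent 1 h | measured by = luminescence from split beta-galactosidase complementation, Galacton Star/Emerald II substrate | read-out basis = APJ agonist activity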
APJ antag – antagonists of human apelin receptor APJ, primary screen, CHO-K1 cells, beta-arrestin complementation, luminescence. AID 2521, 2010. actives 0.32% (n = 330,000). P35414. inhibition, % at 20 µM;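 active = inhibition above about 40% at 20 µM, limit read from the data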;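 note: cells challenged with 10 nM apelin-13 agonist together with compound; plate controls were apelin-13 plus DMSO wells for no effect and DMSO wells lacking apelin-13 for full effect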
Active calls of the source: *; nt = no result shown. A selection: hits, their analogues and other compounds. The true share with any hit is near 2%.

SMILES	FXN GAA850 act	CCR6 antag	EBI2 block	CXCR6 block	APJ agonist	APJ antag
N#CCNc1ccc([N+](=O)[O-])cc1C#N	0	-5	0	-26	4	-12
COC(=O)C[C@@H]1C=C[C@H](NC(=O)c2cnccn2)[C@@H](CO)O1	nt	nt	-10	nt	nt	nt
CN(C)CCCN(C(=O)CCc1ccccc1)c1nc2ccc(F)cc2s1	0	6	1	-6	-2	6
Cc1ccc(-n2sc3ccccc3c2=O)cc1	-4	52*	10	0	1	-33
CCCCCCCCN1C(=O)[C@H](CC(=O)NCCCN2CCCC2=O)C[C@@]2(C(=O)OC)CC(C)(C)CC=C12	nt	nt	9	nt	nt	nt
CC1=CN2C(=N)/C(=C/c3ccc(Sc4ccc(C)cc4)o3)C(=O)N=C2S1	6	63*	0	34	-1	26
CS(=O)(=O)CCC(C(=O)O)N1C(=O)c2ccc(Oc3ccc(Cl)cc3)cc2C1=O (centres undefined)	0	5	3	-7	1	-15
Cc1ccc(CNc2ccc3c(c2)ncn3C)cc1	6	4	-13	4	-1	13
O=[N+]([O-])c1cc(O)c2ncccc2c1	nt	54*	nt	nt	3	-58
Cc1ccc(C(=O)/C=C/C(=O)c2ccc(C)cc2)cc1	5	100*	28	92*	-4	33
C#CC(=O)N(c1cc(OC)ccc1OC)C(C(=O)NC1CCCC1)c1cccs1 (centres undefined)	-18	12	50*	13	2	12
O=C(NCc1cccnc1)/C(=C/c1ccc(-c2cccc(C(F)(F)F)c2)o1)NC(=O)c1ccccc1	-1	-4	-10	-4	0	-2
Cc1ccc(Nc2nc(-c3c(C)nc4ccccn34)cs2)cc1	2	-12	65*	-8	-1	0
O=c1[nH]c2cc3ccccc3cc2nc1-c1nnnn1Cc1ccccc1	nt	nt	3	-9	nt	nt
c1ccc2nc(NN=C3CCCCC3)ccc2c1	4	78*	11	35*	nt	nt
CCOC(=O)[C@]12CCC=C1N(Cc1ccccc1)C(=O)[C@H](CC(=O)NCCCN1CCCC1=O)C2	nt	nt	-11	-10	nt	nt
Cc1cccc(-n2nc([N+](=O)[O-])c(=NC3CCN(Cc4ccccc4)CC3)n2O)c1	1	0	-26	-14	16*	-70
CCC(=O)N1CCC(C)(C(=O)Nc2ccc(OC)c(OC)c2)C1 (centres undefined)	0	nt	0	1	nt	nt
Cc1nc(NCCCN2CCOCC2)c2cnn(-c3ccccc3)c2n1	3	0	-3	-2	nt	nt
CCc1sc(C(=O)Nc2cccc(-n3cnnn3)c2)cc1C	-1	10	14	-4	-4	0
O=C(Cn1sc2ccccc2c1=O)NC12CC3CC(CC(C3)C1)C2	-4	29	32	41*	8	3
c1ccc2[nH]c(NN=C3CCCCCC3)nc2c1	7	14	6	-1	1	7
CC(C)C(N)c1csc(NC(=O)Nc2ccc(OC(F)(F)F)cc2)n1 (centres undefined)	-1	nt	-5	-8	nt	nt
COc1ccc(C(=O)O/N=C2\C(=O)N(C)c3ccccc32)cc1	1	59*	40	27	-2	17
O=C(O)COc1ccccc1/C=C1\C(=O)Nc2ccc(Br)cc21	0	12	8	9	-4	5
SMILES	FXN GAA850 act	CCR6 antag	EBI2 block	CXCR6 block	APJ agonist	APJ antag
CC1=CN2C(=N)/C(=C/c3ccc(Sc4ccc(Cl)cc4)o3)C(=O)N=C2S1	4	52*	3	19	-3	20
CC(=O)/C=C1/C(=O)Nc2ccccc21	-2	76*	11	31	-10	92*
Cc1cccc2cc(/C=N/NC(=O)c3ccncc3)c(Cl)nc12	-1	2	9	-5	-3	12
CC1=CN2C(=N)/C(=C/c3ccc(C)o3)C(=O)N=C2S1	3	29	-12	13	-6	19
CC1CCN(S(=O)(=O)c2ccc(NC(=S)NC(=O)c3ccc(Cl)cc3)cc2)CC1	1	55*	16	14	-5	32
O=[N+]([O-])c1cc2cccnc2c2ncccc12	-1	-6	14	10	0	-5
O=C(NCc1cccnc1)/C(=C\c1ccc(-c2ccc(Br)cc2)o1)S(=O)(=O)c1ccccc1	-8	49	62*	25	-2	24
C=CCOc1cccc(C(=O)/C=C2/C(=O)Nc3ccccc32)c1	3	46	84*	35	2	-1
Cc1ccccc1-n1nc(C(=O)c2cccs2)cc(-c2nc3ccccc3[nH]2)c1=N	6	17	16	17	-7	14
COc1cccc(NC(=O)c2ccc3nc(C)c(N(C)Cc4ccc(NC(C)=O)cc4)n3c2)c1	0	nt	3	-1	nt	nt
CN(C(=O)C1CCN(S(=O)(=O)c2ccccc2)CC1)c1c(N)n(Cc2ccccc2)c(=O)[nH]c1=O	0	11	-18	-4	-3	14
O=C(Cn1sc2ccccc2c1=O)Nc1ccccc1	-5	nt	-1	-5	nt	nt
O=C(NCc1cccnc1)/C(=C/c1ccc(-c2ccc(Cl)cc2)o1)S(=O)(=O)c1ccccc1	-8	49	54*	26	-2	36
COc1ccc(-n2nc(C(=O)c3cccs3)cc(-c3nc4ccccc4[nH]3)c2=N)cc1	3	-11	53*	10	-8	13
O=C(O)c1ccccc1NC(=O)c1ccccc1Nc1ccccc1	-1	3	4	-2	1	4
O=c1c2ccccc2sn1-c1ccc(F)cc1	-3	13	12	-5	0	-10
O=C(N/C(=C\c1cccc([N+](=O)[O-])c1)C(=O)N1CCOCC1)c1cccc(Br)c1	-1	1	-2	3	6	-4
CN(C)CCCN(C(=O)CCc1ccccc1)c1nc2ccc(Br)cc2s1	0	53*	-16	-5	5	11
Cn1c2ccccc2c(=O)c2ccc(NCCc3cccs3)cc21	10.0*	8	-6	-9	2	10
[O-][N+](=Cc1c(Cl)cccc1Cl)CC1(O)CCCCC1	3	nt	-9	0	nt	nt
NC(=O)c1ccc(NCCc2cccs2)cc1	nt	nt	1	-12	nt	nt
COc1cccc(S(=O)(=O)N(C)C[C@@H]2Oc3cc(C#CCN(C)C)ccc3S(=O)(=O)N([C@H](C)CO)C[C@@H]2C)c1	0	nt	-1	-4	nt	nt
C#CC(=O)N(c1ccc(OC)cc1OC)C(C(=O)NC1CCCC1)c1cccs1 (centres undefined)	-15	5	40	0	3	-13
